Data from PubChem BioAssay AID1765 (Sanford-Burnham Center for Chemical Genomics, 2009).
Calls of active or inactive are those of the source.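 The calls were made as follows: active = maximal cell kill higher at a 0.156 ng/ml dose of TRAIL, the death-signal protein, than with no TRAIL; inactive = the rest.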

Experiments:
[1] = system: PPC-1 cytotoxicity with TRAIL, ATPLite luminescence, 24 h; experiment: cytotoxicity with versus without TRAIL, dose response, mechanism study for TRAIL sensitizer project, cell-based, PPC-1, ATPlite luminescence, 24 h (AID 1765)
Outline: (§1)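 Assay system – PPC-1 cells · Probe or stimulus – TRAIL at 0.156 ng/mL, or no TRAIL (0 ng/mL) · Compound – 2-fold series from 10 µM, 0.5% DMSO · Times – compound pre-incubation 4 h before TRAIL, then 24 h TRAIL exposure · Technique – ATP-based luminescence with ATPlite reagent · Control set – 10 µM doxorubicin with TRAIL as full-kill reference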

[2] = as above; settings: PPC-1 cytotoxicity with TRAIL, ATPLite luminescence, 24 h
Outline: as §1

[3] = measured here: cytotoxicity without TRAIL
[4] = measured here: max cytotoxicity with TRAIL
[5] = measured here: max cytotoxicity without TRAIL

Row | Compound | EC50 [1] | EC50 [1, 3] [nM] | maximal effect [2, 4] [%] | maximal effect [2, 5] [%]
1 | CSc1nc(-c2ccccc2)nc(C(Cl)Cl)n1 | > 10000 nM (inactive) | > 10000 |  | 
2 | CCSc1nc(-c2ccccc2)nc(C(Cl)Cl)n1 | 2580 nM | 2500 | 46.7 | 34.2
3 | CSc1nc(-c2ccc(C)cc2)nc(C(Cl)Cl)n1 | 1000 nM | 810 | 94.5 | 50.4
